Measurements reported in ChEMBL document CHEMBL4270636, “5'-Chloro-2,2'-dihydroxychalcone and related flavanoids as treatments for prostate cancer” (Eur J Med Chem, 2018).
Calls of active or inactive are those of the source. The calls are words filed in the database; no cut-off is given here.

How the values were obtained:
LNCaP [1] = assay: Antiproliferative activity against human LNCAP cells assessed as reduction in cell growth treated every 2 days for 4 days by hemocytometry; type: functional, cell-based
Androgen receptor = target: T1, Androgen receptor (Homo sapiens, UniProt P10275); assay: Antagonist activity at AR in human LNCAP cells assessed as reduction in DHT-induced transcriptional activation after 24 hrs by luciferase reporter gene assay; type: cell-based
T1 sequence (P10275 whole entry): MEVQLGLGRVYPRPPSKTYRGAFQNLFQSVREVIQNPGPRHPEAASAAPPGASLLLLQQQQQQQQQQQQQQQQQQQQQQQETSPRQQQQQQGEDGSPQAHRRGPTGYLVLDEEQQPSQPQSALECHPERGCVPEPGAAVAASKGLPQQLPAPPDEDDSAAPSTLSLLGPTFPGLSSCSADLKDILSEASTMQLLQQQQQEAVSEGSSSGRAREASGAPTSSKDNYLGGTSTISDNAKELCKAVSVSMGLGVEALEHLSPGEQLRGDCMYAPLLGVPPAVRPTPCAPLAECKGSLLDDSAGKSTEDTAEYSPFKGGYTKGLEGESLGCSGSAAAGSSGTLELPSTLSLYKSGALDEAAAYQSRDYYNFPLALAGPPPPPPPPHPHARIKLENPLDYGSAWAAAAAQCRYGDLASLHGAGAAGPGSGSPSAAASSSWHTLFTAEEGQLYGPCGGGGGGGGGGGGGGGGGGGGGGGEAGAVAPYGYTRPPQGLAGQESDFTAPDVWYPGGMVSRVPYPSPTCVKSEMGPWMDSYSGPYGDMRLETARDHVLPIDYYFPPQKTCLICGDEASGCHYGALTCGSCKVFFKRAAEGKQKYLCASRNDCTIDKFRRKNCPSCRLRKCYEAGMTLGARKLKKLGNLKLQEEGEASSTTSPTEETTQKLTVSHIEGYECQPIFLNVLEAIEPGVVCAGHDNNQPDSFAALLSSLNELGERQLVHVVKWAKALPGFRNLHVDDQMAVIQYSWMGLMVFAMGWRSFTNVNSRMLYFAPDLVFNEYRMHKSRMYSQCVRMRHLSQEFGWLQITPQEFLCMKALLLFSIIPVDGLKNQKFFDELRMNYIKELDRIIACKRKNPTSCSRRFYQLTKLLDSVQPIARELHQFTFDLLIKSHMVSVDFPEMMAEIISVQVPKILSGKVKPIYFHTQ

MDA-MB-231 = assay: Antiproliferative activity against human MDA-MB-231 cells assessed as reduction in cell growth after 72 hrs by sulforhodamine B assay; type: functional, cell-based; settings: MDA-MB-231, 72 h
[2] = Antiproliferative activity against human KBVIN cells assessed as reduction in cell growth after 72 hrs by sulforhodamine B assay; type: functional, cell-based
A549 [3] = assay: Cell cycle arrest in human A549 cells assessed as accumulation at G2/M phase at 3 times IC50 after 24 to 48 hrs by propidium iodide staining based flow cytometry; type: functional
[4] = target: T2, Androgen receptor (Homo sapiens) (UniProt P10275); assay: Antagonist activity at AR (unknown origin) expressed in human PC3 cells assessed as reduction in DHT-induced transcriptional activation at 3 to 10 uM after 24 hrs by luciferase reporter gene assay; type: cell-based
T2 sequence (whole entry): T1 sequence (P10275 whole entry)
Method in brief: (§1)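 PC-3 cells (AR-negative) co-transfected with wild-type or AR-V7 expression vector plus PSA promoter-luciferase reporter (pGL3PSAp-5.8, 0.5 ug/well); seeded 50,000/well, transfected after 24 h, treated with compounds ± 1 nM DHT for 24 h from 24 h post-transfection; lysed cells read for luciferase activity by luminometer.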

PC-3 [5] = assay: Antitumor activity against human PC3 cells xenografted in C.B-17 SCID mouse assessed as tumor growth inhibition at 30 mg/kg, ip administered every 4 days measured during compound dosing; type: functional, organism-based
Method in brief: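 Male C.B-17 scid mice (purchased at 7 weeks) given 2.0×10⁶ PC-3 cells in 50% matrigel subcutaneously on dorsal side at 8 weeks; at ~50 mm³ tumor, randomized into groups of 5, dosing from second day at 30 mg/kg i.p. every 4 days; tumor volume and body weight followed; mean ± SD.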

DU-145 = assay: Antiproliferative activity against human DU145 cells assessed as reduction in cell growth treated every 2 days for 4 days by hemocytometry; type: functional, cell-based
A549 [6] = assay: Antiproliferative activity against human A549 cells assessed as reduction in cell growth after 72 hrs by sulforhodamine B assay; settings: A549, 72 h
MCF7 = assay: Antiproliferative activity against human MCF7 cells assessed as reduction in cell growth after 72 hrs by sulforhodamine B assay; settings: MCF7, 72 h
PC-3 [7] = assay: Antiproliferative activity against human PC3 cells assessed as reduction in cell growth treated every 2 days for 4 days by hemocytometry; type: functional, cell-based
PC-3 [8] = assay: Cell cycle arrest in human PC3 cells assessed as accumulation at Sub-G1 phase at 2 times IC50 after 24 to 48 hrs by propidium iodide staining based flow cytometry; type: functional
KB = assay: Antiproliferative activity against human KB cells assessed as reduction in cell growth after 72 hrs by sulforhodamine B assay
[9] = Antiproliferative activity against human DU145-TxR cells assessed as reduction in cell growth treated every 2 days for 4 days by hemocytometry; type: functional, cell-based
[10] = Antiproliferative activity against human DU145/TxR/CxR cells assessed as reduction in cell growth treated every 2 days for 4 days by hemocytometry; type: functional, cell-based; settings: DU-145
[11] = Antiproliferative activity against human PC3-TxR cells assessed as reduction in cell growth treated every 2 days for 4 days by hemocytometry; type: functional, cell-based
[12] = Antiproliferative activity against human PC3/TxR/CxR cells assessed as reduction in cell growth treated every 2 days for 4 days by hemocytometry; type: functional, cell-based
[13] = system: Androgen receptor (Homo sapiens), P10275 [UNDEFINED MUTATION]; assay: Antagonist activity at AR V7 mutant (unknown origin) expressed in human PC3 cells assessed as reduction in DHT-induced transcriptional activation after 24 hrs by luciferase reporter gene assay; type: cell-based; method in brief: as §1
LNCaP [14] = assay: Antiproliferative activity against human LNCAP cells assessed as reduction in cell growth at 10 uM treated every 2 days for 4 days by hemocytometry; type: functional, cell-based
Homo sapiens = species: Homo sapiens; assay: Antiproliferative activity against human LNCaP-SF cells assessed as reduction in cell growth at 10 uM treated every 2 days for 4 days by hemocytometry; type: functional, cell-based
Method in brief: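 LNCaP-SF castration-resistant subline cultured 4 days with compound at stated concentrations, with or without 0.1 nM DHT; growth assessed by cell counting.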

[15] = target: T2, Androgen receptor (Homo sapiens); assay: Antagonist activity at AR in human LNCAP cells assessed as reduction in DHT-induced cell growth at 1 to 3 uM treated for every 2 days for 4 days by hemocytometry; type: cell-based
A549 [16] = assay: Cell cycle arrest in human A549 cells assessed as accumulation at Sub-G1 phase at 3 times IC50 after 24 to 48 hrs by propidium iodide staining based flow cytometry; type: functional
[17] = system: Androgen receptor (Homo sapiens), P10275 [UNDEFINED MUTATION]; settings: at 3 to 10 µM
PC-3 [18] = assay: Cell cycle arrest in human PC3 cells assessed as accumulation at G2/M phase at 200 nM after 24 hrs by propidium iodide staining based flow cytometry; type: functional

O=c1cc(-c2ccccc2O)oc2ccccc12
IC50 (LNCaP [1]): > 10 µM
IC50 (Androgen receptor): < 1 µM

O=C(/C=C/c1ccccc1)c1cc(Cl)ccc1O
IC50 (Androgen receptor): 1.51 µM

O=C1CC(c2ccccc2O)Oc2ccc(O)cc21 (stereo unspecified)
IC50 (Androgen receptor): 2.73 µM

COc1ccccc1/C=C/C(=O)c1ccccc1O
IC50 (Androgen receptor): 3.5 µM

O=C(/C=C/c1ccc(O)cc1)c1cc(Cl)ccc1O
IC50 (Androgen receptor): 5.92 µM

COc1ccc2c(c1)C(=O)CC(c1ccccc1OC)O2 (stereo unspecified)
IC50 (Androgen receptor): > 10 µM

COc1ccccc1/C=C/C(=O)c1cc(Br)ccc1O
IC50 (MDA-MB-231): 9.7 µM
IC50 [2]: 11.1 µM
IC50 (LNCaP [1]): 4.96 µM
Activity (A549 [3]): Active
inhibition [4]: Active
TGI (PC-3 [5]): inactive
IC50 (DU-145): 6.13 µM
IC50 (A549 [6]): 8.5 µM
IC50 (MCF7): 14.1 µM
IC50 (PC-3 [7]): 1.84 µM
Activity (PC-3 [8]): Active
IC50 (KB): 16.2 µM
IC50 [9]: 4.47 µM
IC50 [10]: 5.16 µM
IC50 [11]: 3.76 µM
IC50 (Androgen receptor): < 1 µM
IC50 [12]: 3.73 µM
inhibition [13]: Dose-dependent effect
Activity (LNCaP [14]): Active
Activity (Homo sapiens): Active
Activity [15]: Active
Activity (A549 [16]): inactive

CC(=O)O[C@H]1C(=O)[C@@]2(C)[C@H]([C@H](OC(=O)c3ccccc3)[C@]3(O)C[C@H](OC(=O)[C@H](O)[C@@H](NC(=O)c4ccccc4)c4ccccc4)C(C)=C1C3(C)C)[C@]1(OC(C)=O)CO[C@@H]1C[C@@H]2O [PACLITAXEL]
IC50 (MDA-MB-231): 0.0096 µM
IC50 [2]: 1.73 µM

O=C1CC(c2ccccc2O)Oc2ccccc21 (stereo unspecified) [2'-HYDROXY-FLAVANONE]
IC50 (LNCaP [1]): 5.45 µM
inhibition [4]: Active
IC50 (DU-145): 4.11 µM
inhibition [17]: inactive
IC50 (PC-3 [7]): 2.56 µM
IC50 (Androgen receptor): < 1 µM
Activity (LNCaP [14]): Active
Activity (Homo sapiens): Active
Activity [15]: Active

COc1ccccc1/C=C/C(=O)c1cc(I)ccc1O
IC50 (Androgen receptor): 1.72 µM

O=C1CC(c2ccccc2O)Oc2ccc(Cl)cc21 (stereo unspecified)
IC50 (Androgen receptor): 1.68 µM

COc1ccc2c(c1)OC(c1ccccc1O)CC2=O (stereo unspecified)
IC50 (Androgen receptor): > 10 µM

O=C(/C=C/c1ccccc1O)c1cc(Br)ccc1O
IC50 (Androgen receptor): 8.69 µM

O=C(/C=C/c1ccccc1O)c1cc(F)ccc1O
IC50 (Androgen receptor): 1.42 µM

O=C(/C=C/c1ccc2c(c1)OCO2)c1cc(Cl)ccc1O
IC50 (Androgen receptor): 4.36 µM

COc1ccc(/C=C\c2cc(OC)c(OC)c(OC)c2)cc1O
Activity (PC-3 [18]): Active

O=C1CC(c2ccccc2O)Oc2cc(O)cc(O)c21 (stereo unspecified)
IC50 (Androgen receptor): > 10 µM

CNC(=O)c1ccc(N2C(=S)N(c3ccc(C#N)c(C(F)(F)F)c3)C(=O)C2(C)C)cc1F
Activity (LNCaP [14]): inactive

COc1cc(/C=C/C(=O)c2cc(Cl)ccc2O)ccc1O
IC50 (Androgen receptor): 5.95 µM

O=C1CC(c2ccccc2O)Oc2c(Br)cc(Br)cc21 (stereo unspecified)
IC50 (Androgen receptor): 3.57 µM

COc1ccc2oc(-c3ccccc3OC)cc(=O)c2c1
IC50 (Androgen receptor): 6.19 µM

COCOc1ccccc1/C=C/C(=O)c1cc(F)ccc1O
IC50 (Androgen receptor): > 10 µM

O=C1CC(c2ccccc2O)Oc2ccc(I)cc21 (stereo unspecified)
IC50 (Androgen receptor): 4.26 µM

COc1ccccc1/C=C/C(=O)c1cc(Cl)ccc1O
IC50 (Androgen receptor): > 10 µM

CC(C)Oc1ccccc1/C=C/C(=O)c1cc(Br)ccc1O
IC50 (LNCaP [1]): 4.2 µM
IC50 (DU-145): 5.03 µM
IC50 (PC-3 [7]): 4.16 µM
IC50 (Androgen receptor): < 1 µM

O=C1CC(c2ccccc2O)Oc2cc(O)ccc21 (stereo unspecified)
IC50 (Androgen receptor): > 10 µM

COc1ccc(O)c(C(=O)/C=C/c2ccccc2OC)c1
IC50 (LNCaP [1]): 7.25 µM
IC50 (DU-145): > 10 µM
IC50 (PC-3 [7]): 7.33 µM
IC50 (Androgen receptor): < 1 µM

COc1ccccc1/C=C/C(=O)c1cc(F)ccc1O
IC50 (Androgen receptor): 5.01 µM

O=C(/C=C/c1ccccc1O)c1cc(I)ccc1O
IC50 (Androgen receptor): 1.64 µM

COc1ccc(/C=C/C(=O)c2cc(Cl)ccc2O)cc1OC
IC50 (Androgen receptor): 5.25 µM

CCCOc1ccccc1/C=C/C(=O)c1cc(Br)ccc1O
IC50 (Androgen receptor): 3.96 µM

O=C(/C=C/c1ccccc1O)c1cc(Br)cc(Br)c1O
IC50 (Androgen receptor): 2.87 µM

CCOc1ccccc1/C=C/C(=O)c1cc(Br)ccc1O
IC50 (Androgen receptor): 5.27 µM

O=C1CC(c2ccccc2O)Oc2ccc(Br)cc21 (stereo unspecified)
IC50 (Androgen receptor): 1.77 µM
